Laboratory results reported in ChEMBL document CHEMBL4513216, “Probing the Open Global Health Chemical Diversity Library for Multistage-Active Starting Points for Next-Generation Antimalarials” (ACS Infect Dis, 2020).

Assay: Toxicity liver stage against HepG2, at 10uM
Type: cell-based
Parameters: test concentration 10 uM, cell line HepG2-A16-CD81EGFP
Conditions: human, HepG2-A16-CD81EGFP cells; read-out: INHIBITION
Outline: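 Uninfected HepG2-A16-CD81EGFP cells, 3 × 10^3 per well, 1536-well, plated on prespotted compound at 10 μM final, parasite-free screening media added to match infected plates; puromycin 10 μM positive, DMSO 0.5% negative; run in parallel with 48 h PbLuc assay at 37 °C, 5% CO2; viability by CellTiter-Glo luminescence, normalized to controls.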

| Compound | cytotoxicity at 10 µM [%] |
| --- | --- |
| Cc1nc2c(Nc3cccc(C#N)c3)nc(N)nc2n1C | -1.87 |
| COCCOc1ccc(CNc2cnc3ccccc3n2)cn1 | 8.15 |
| c1ccc(O[C@H]2COCCN(Cc3c[nH]c4ccccc34)C2)cc1 | -0.347 |
| Cc1cc(C(=O)N2CCOC[C@H](Oc3cccnc3)C2)c(C(F)(F)F)o1 | 3.11 |
| CN1CCN(C(=O)c2cn(Cc3ccccc3)c3ncccc23)CC1 | -6.63 |
| CSc1ccc(C(=O)N2CC(=O)N(Cc3ccccc3)CC(O)C2)cc1 (stereo not given) | -0.426 |
| CCOC(=O)Cc1csc(NC(=O)c2cc3n(n2)CCCO3)n1 | -11.9 |
| CC(C)(C)C(=O)NCCn1ccc(-c2ccccn2)n1 | 6.47 |
| O=C1NCCC12CN(CC1CC1)CC21CCNCC1 (stereo not given) | -5.31 |
| Cc1cccc(N2CC[C@@H]3[C@@H](CO[C@H]3CNC(=O)c3ccco3)C2)n1 | -1.67 |
| Cc1csc([C@@H]2C[C@@H]3CCN(C(=O)c4cnccn4)C[C@H]3O2)n1 | 2.08 |
| Cc1c(Cl)cccc1NC(=O)Cn1cc(C(=O)O)ccc1=O | -5.21 |
| COc1cccc(-n2ccc3nc(N4CCCC4)ncc3c2=O)c1 | 5.92 |
| O=C(c1cnc2ccc(F)cc2c1NCc1ccccn1)N1CCCC1 | 3 |
| Cc1c(C(=O)O)cnn1-c1ccc(-c2nc(C(C)C)no2)cn1 | -3.42 |
| Cc1noc(C2CCCCN2C(=O)NC2CCCC2)n1 (stereo not given) | 2.4 |
| O=C1CC[C@H]2[C@H](CCN2C(=O)C2CCCO2)N1CCN1CCCC1 (stereo not given in full) | -4.66 |
| CCOC(=O)c1sc(NC(=O)C(C)(C)C)c(C#N)c1C | 9.04 |
| Cc1nn(CCCNC(=O)C2CCN(S(C)(=O)=O)CC2)cc1Br | -7.24 |
| CCN1C(=O)C(C)(C)c2cc(NC(=O)c3ccn(CC)n3)ccc21 | 9.65 |
| Cn1nc(C(=O)NCc2ccccn2)c2c1CCS(=O)(=O)C2 | 7.21 |
| CCn1cc(S(=O)(=O)N2CCCC3(CC=CNC3=O)C2)c(C)n1 (stereo not given) | -7.56 |

| Compound | cytotoxicity at 10 µM [%] |
| --- | --- |
| OCC(CO)N1CCC(c2nccnc2Nc2cnccn2)CC1 | -10.5 |
| CC(=O)N1CCN([C@@H]2CN(C(=O)Cc3ccccc3C)C[C@H]2O)CC1 | -6.94 |
| CC1CCc2n[nH]c(C(=O)NCCCc3ccccn3)c2C1 (stereo not given) | -24.3 |
| CN(C)c1cc(C2CCCN(S(=O)(=O)c3cn(C)cn3)C2)ccn1 (stereo not given) | -14.4 |
| CC(C)(C)C(O)CN1CCN(Cc2cccc(C#N)c2)CC1 (stereo not given) | 3.7 |
| Cc1nnc(NCc2ccc(Br)cc2)o1 | 1.66 |
| Cc1nc2cc(F)cc(C(=O)N3CCN(CC(C)O)CC3)c2nc1C (stereo not given) | 4.5 |
| CCNC(=O)c1ccc(NC(=O)N(C)Cc2cc(C)on2)cc1 | -4.22 |
| Cc1cccc(C(=O)N(C)CC(=O)N2CCCC2)c1C | -0.291 |
| COCCN1CCC(CNC(=O)CCc2cc(F)ccc2F)C1 (stereo not given) | -4.05 |
| CC(c1ccc(S(N)(=O)=O)cc1)N(C)C(=O)c1ccccc1I (stereo not given) | -0.629 |
| CNC(=O)NC(=O)C(C)Nc1ccccc1OCCOC (stereo not given) | 2.24 |
| CC(C)(CNC(=O)Nc1cccc(-c2nccs2)c1)C(N)=O | -10 |
| Cc1cccc(CNC(Cn2cncn2)c2ccccc2)c1C (stereo not given) | -5.23 |
| COc1c(CNC2CCN(CC(=O)NC3CC3)CC2)c(C)nn1C | 7.76 |
| Cc1c(F)cc(C(=O)NCC(F)(F)F)cc1NCC(=O)N(C)C | 10.2 |
| c1cc(-c2noc(-c3cc(C4CC4)[nH]n3)n2)cc(N2CCCCC2)n1 | 3.05 |
| CCn1c(C)nnc1CN(C)C1CCN(Cc2sc(C)nc2C)C1 (stereo not given) | 6.47 |
| Cc1ccc(C(=O)NC2CCN(Cc3noc(C(C)(C)C)n3)CC2)s1 | 1.33 |
| Cc1cccc(-c2nc(CN3CC(n4nc(C)cc4C)C3)no2)c1 | 1.37 |
| O=C(c1cccc(-n2cnnn2)c1)N1CCC2(CC1)OCCO2 | -126 |
| COCCn1ccc2cc(NC(=O)COC)ccc21 | 0.82 |

| Compound | cytotoxicity at 10 µM [%] |
| --- | --- |
| CC(C)(C)c1n[nH]c(C2CN(C(=O)c3cnc[nH]3)CCO2)n1 (stereo not given) | 0.152 |
| CC1CN(C(=O)Nc2cccc(CN3CCOC3=O)c2)CCO1 (stereo not given) | -7 |
| Cc1ncsc1CCN1CCC(N(C)Cc2ncc(C(C)C)o2)C1 (stereo not given) | -7.49 |
| Clc1ccc(NCc2nnc(C3CC3)o2)cc1Cl | -12.4 |
| Cc1nc(C)n(Cc2cccc(NC3CCN(C)C3=O)c2)n1 (stereo not given) | -0.519 |
| Cc1cc(NC(=O)CN2CCCC(Cn3cncn3)C2)on1 (stereo not given) | 1.68 |
| Cc1c(C(=O)NC2(C#N)CCCC2)nnn1-c1ccccc1Cl | -6.75 |
| Cc1noc(C)c1CSC1CCCN(c2cnn(C)c2)C1=O (stereo not given) | 16.8 |
| COCc1nc(CNc2cccc(-c3ncon3)c2)cs1 | 1.22 |
| O=C1CCC(C(=O)NCCOc2ccccc2-c2ccccc2)CN1 (stereo not given) | 5.47 |
| CC(C(=O)NC1CCCCC1)N1CCc2[nH]nc(C(F)(F)F)c2C1 (stereo not given) | 5.15 |
| CCN(CCCNC(=O)c1cc2cccc(F)c2o1)S(C)(=O)=O | 4.35 |
| CN(C)c1nc(CNC(=O)N[C@H](CO)c2ccccc2)cs1 | 11.7 |
| O=S(=O)(CCCNCCn1cccn1)c1ccccc1 | 5.96 |
| OC(COc1ccccc1Br)COC1CCOCC1 (stereo not given) | -8 |
| CCc1cnc(N2CCN(Cc3ccno3)CC2)s1 | -2.54 |
| CC(C(=O)N(C)C)S(=O)(=O)c1cc2c(cc1Cl)OCCO2 (stereo not given) | 7.71 |
| Cc1nn(C)c(C)c1C1CCCN1c1ncnc2[nH]ccc12 (stereo not given) | 3.45 |
| CC(C)c1nsc(N2CCn3c(nnc3C(F)(F)F)C2)n1 | 5.83 |
| COc1ccc(CCC(=O)N(C(C)C)C2CCOCC2)cc1 | -11.8 |
| Cc1cc(CN2CCN(S(=O)(=O)c3c(C)c(Cl)cc(C)c3Cl)CC2)on1 | -8.87 |
| O=C(CCOc1ccccc1F)N1CCC(O)CC1 | -14 |

| Compound | cytotoxicity at 10 µM [%] |
| --- | --- |
| CC(CO)(NC(=O)Nc1nncs1)C1CCCCC1 (stereo not given) | 4.17 |
| CC(O)CNc1nc(-c2cccnc2)nc2c1CCC2 (stereo not given) | 9.8 |
| COCC1CN(C(=O)Nc2cc(Cl)cc(Cl)c2)CCO1 (stereo not given) | -4.44 |
| CCC(C)CN(C)C(=O)NCc1ccccc1-n1cccn1 (stereo not given) | 8.75 |
| CC(C)c1n[nH]c(C2CN(C(=O)CCCn3cccn3)CCO2)n1 (stereo not given) | -7.85 |
| O=C(NCC1CC1)C1CSCN1S(=O)(=O)c1cccc(F)c1 (stereo not given) | -14.3 |
| Cc1cc(C)n(CC2CN(Cc3cccc(C(N)=O)c3)CCO2)n1 (stereo not given) | -4.97 |
| CN(CCc1cn[nH]c1)C(=O)C1CC(=O)N(Cc2ccccn2)C1 (stereo not given) | -6.47 |
| COc1ccc2c(c1)OCC(Cc1cc(N3CCCC3)cnn1)C2 (stereo not given) | -18.1 |
| CCc1ccc(CN2CCCC(c3nn(C)c(=O)n3CC)C2)nc1 (stereo not given) | 1.93 |
| CCn1c(-c2ccccc2)nn(CC(=O)NCCc2ccc(C)s2)c1=O | 7.69 |
| CC(C)Oc1cccc(F)c1C(C(=O)O)N1CCCC1 (stereo not given) | -3.33 |
| CSCCCN1CCc2nc(N(C)C)nc(N3CCC(O)CC3)c2C1 | -4.67 |
| CN(Cc1ccccc1CN1CCCC1)c1ncnc2[nH]ccc12 | 8.53 |
| O=S(=O)(c1ccc(-c2nc3c([nH]2)CCNC3)cc1)N1CCCC1 | -2.09 |
| Cc1cc(CC(=O)N2CCN(CC(C)C)[C@@H]3CS(=O)(=O)C[C@@H]32)ccc1F | -2.22 |
| CCCNc1ncc(CN2CCC3(CCNC(=O)CC3)CC2)cn1 | -166 |
| Cn1ccnc1-c1ccc(NCC2COCCO2)nn1 (stereo not given) | 9.3 |
| COc1cccc2c1OCC(CNC(=O)COCC(F)(F)C(F)F)C2 (stereo not given) | -134 |
| CCOC(=O)N1CCN(CC(=O)Nc2nnc(CC)s2)CC1 | -8.94 |
| COc1ccccc1[C@@H]1CN(CC(=O)N2CCCCC2)C[C@H]1C(=O)O | -2.82 |
| CS(=O)(=O)N1CCC(c2nnc(Cn3ccnc3)n2C2CC2)CC1 | -1.24 |

| Compound | cytotoxicity at 10 µM [%] |
| --- | --- |
| CCCN(CC)c1cc(C2CCNCC2)nc(C)n1 | -7.33 |
| CC(=O)N1CCc2c(nc(-c3ccccn3)nc2N(C)CC(O)CO)C1 (stereo not given) | -12.2 |
| COC(=O)N1CC(C)=C(C)CN1C(=O)Nc1ccc(Cl)cc1 | -7.97 |
| CCC(N)c1ccccc1OCC(=O)N1CCCC1 (stereo not given) | -5.16 |
| CC(C(=O)NCCOc1ccc(F)cc1)n1cncn1 (stereo not given) | -1.46 |
| Cc1cc(CN2CCN(C(=O)NCc3cccs3)CC2)no1 | -11.6 |
| Cc1cnn(CC2CCCCN2C(=O)c2n[nH]c3ccccc23)c1 (stereo not given) | -8.25 |
| Cc1cnn(C2CCCN(C(=O)c3cn(-c4ccccc4)nc3C)C2)c1 (stereo not given) | -5.46 |
| Cc1nn(C)c(N(C)C)c1CNCc1ccnc(N2CCCC2)c1 | -11.4 |
| Cc1cnc(CN(C)C2CCN(Cc3nnc(C4CC4)o3)C2)o1 (stereo not given) | 5.25 |
| O=C(CCCOc1cccc(F)c1)N1CCCC(n2cccn2)C1 (stereo not given) | -16 |
| CN1N=C(C(=O)Nc2cc(F)ccc2OCC2CCCO2)CCC1=O (stereo not given) | -8 |
| CC(CNCc1ccc(Cl)c(Cl)c1)Oc1ccccn1 (stereo not given) | -0.291 |
| COC(C)(C)C(=O)N1CCC(c2cc(CN(C)C)n(C)n2)CC1 | 0.748 |
| O=C(NCCN1CCCC1)c1nc2c(o1)CN(C(=O)c1cccnc1)C2 | -1.08 |
| Cc1cccc(CN2C[C@@H]3[C@@H](C(=O)NCC(C)C)CCS(=O)(=O)[C@@H]3C2)c1 | -2.63 |
| COCCN1C[C@H](OCc2csc(C)n2)[C@H]2COC[C@H]21 | -6.08 |
| Cn1cc(CN2CCC[C@]3(C(=O)O)CN(c4ncccn4)C[C@@H]3C2)cn1 | 4.89 |
| CN(C)C(=O)CN1CC[C@H]2CN(S(C)(=O)=O)C[C@@H]2C1=O | -13.1 |
| O=C1N(Cc2cccnc2)CCC12CCCN(c1ncc(F)cn1)C2 (stereo not given) | -1 |
| O=C(N1CCOCC1)N1C[C@@H]2CC[C@H]1CN(C1Cc3ccccc3C1)C2 | -4.55 |
| COCCOCC1(CNCc2ccc(F)cc2)C[C@@H](O)[C@@H](O)C1 (stereo not given in full) | -3.1 |
